The text below walks through data of ChEMBL document CHEMBL1157680, “Isoxazole analogues bind the system xc- transporter: structure-activity relationship and pharmacophore model” (Bioorg Med Chem, 2010).

Test [1] deals with T1, Cystine/glutamate transporter (Homo sapiens) (UniProt Q9UPY5).
T1 sequence (whole entry): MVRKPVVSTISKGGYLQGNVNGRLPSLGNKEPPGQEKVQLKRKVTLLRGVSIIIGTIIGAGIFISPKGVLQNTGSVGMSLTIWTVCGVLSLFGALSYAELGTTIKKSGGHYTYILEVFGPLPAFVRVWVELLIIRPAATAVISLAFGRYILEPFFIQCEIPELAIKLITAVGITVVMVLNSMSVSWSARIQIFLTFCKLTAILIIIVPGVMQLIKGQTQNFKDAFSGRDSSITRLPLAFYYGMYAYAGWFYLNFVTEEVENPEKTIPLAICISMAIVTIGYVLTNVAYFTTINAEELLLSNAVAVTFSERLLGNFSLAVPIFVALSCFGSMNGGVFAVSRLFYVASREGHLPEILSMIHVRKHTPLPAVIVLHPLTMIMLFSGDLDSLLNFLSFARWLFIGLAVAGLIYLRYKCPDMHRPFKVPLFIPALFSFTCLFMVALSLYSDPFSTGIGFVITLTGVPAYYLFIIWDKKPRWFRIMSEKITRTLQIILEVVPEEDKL
In words: Inhibition of amino acid transport system xc- in human SNB19 cells assessed as [3H]L-glutamate uptake at 500 uM by liquid scintillation counting. The format is cell-based. On the set-up: scale not given: the % may be the effect or the level left. As to conditions: SNB-19. In outline:
(§1)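 Confluent SNB-19 glioma monolayers were refed 2 h before assay, then preincubated 5 min at 30 °C in Na+-free HEPES-buffered Hank's (choline Cl, pH 7.4). Test agent was added together with L-[3H]-glutamate plus unlabeled L-Glu (10–500 μM final). After 5 min at 30 °C, ice-cold washes stopped uptake. Cells were lysed in 0.4 M NaOH and counted by LSC. Results are % of control uptake.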

In test [2] the target is T1, Cystine/glutamate transporter (Homo sapiens). In words: Inhibition of [3H]L-glutamate uptake at amino acid transport system xc- in human SNB19 cells at 500 uM by liquid scintillation counting. The following applies: SNB-19. Format: cell-based. Summed up: as §1
Test [3] has the same target. In words: Inhibition of amino acid transport system xc- in human SNB19 cells assessed as [3H]L-glutamate uptake at 250 uM by liquid scintillation counting. Format: cell-based. On the set-up: scale not given: the % may be the effect or the level left. As to conditions: SNB-19. Summed up: as §1
In test [4] the target is T2, Cystine/glutamate transporter (Homo sapiens, UniProt Q9UPY5).
T2 sequence (Q9UPY5 whole entry): T1 sequence (whole entry)
In words: Competitive inhibition of [3H]L-glutamate uptake at amino acid transport system xc- in human SNB19 cells by liquid scintillation counting. Format: cell-based, SNB-19. In outline: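 SNB-19 glioma monolayers were assayed in Na+-free choline-HEPES Hank's buffer, pH 7.4, at 30 °C. L-[3H]-glutamate with L-Glu (10–500 μM final) and inhibitor were added simultaneously for 5 min. Radioactivity in NaOH lysates was counted by LSC. Ki came from a replot of Km,app values, or from IC50 inhibition curves using the Cheng-Prusoff equation.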

The target in test [5] is T2, Cystine/glutamate transporter. In words: Inhibition of amino acid transport system xc- in human SNB19 cells assessed as [3H]L-glutamate uptake by liquid scintillation counting. Format: cell-based, SNB-19.
For test [6], the target named is T1, Cystine/glutamate transporter (Homo sapiens). In words: Activity at amino acid transport system xc- in human SNB19 cells assessed as induction of L-glutamate efflux at 500 uM by fluorometric assay. The following applies: SNB-19. The format is cell-based. In outline:
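Paired SNB-19 coverslips were rinsed 10 min in Na+-free HBHS, then placed in a stirred cuvette (2 ml HBHS, 30 °C). NADP+ (1 mM) was added at 0 s and glutamate dehydrogenase (33 U) at 60 s, then the test substrate. L-Glu efflux was followed in real time as NADPH fluorescence. Triton X-100 (0.5%) gave total cellular L-Glu. Efflux was quantified from a cell-free standard curve.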

The target is the same in test [7]. The following applies: SNB-19, 500 uM.
Test [8] has as its system LRM55. In words: Inhibition of amino acid transport system xc- in rat LRM55 cells assessed as [3H]L-glutamate uptake at 500 uM by liquid scintillation counting. Format: cell-based. On the set-up: scale not given: the % may be the effect or the level left.

Calls of active or inactive are those of the source. The rule behind the calls is not given here.

For the compound `Cc1nn(-c2ccc(F)cc2F)c(=O)c2noc(C)c12`, the Activity in test [1] was 95%. As to `Cc1nn(-c2ccc(C(F)(F)F)cc2)c(=O)c2noc(C)c12`, the Activity in test [1] was found to be 99%.

As to `Cc1nn(-c2cc(C(F)(F)F)cc(C(F)(F)F)c2)c(=O)c2noc(C)c12`, the Activity in test [1] worked out at 82%. For the same compound, in test [2], the inhibition worked out at 18%. With `COC(C)c1onc(C(=O)O)c1C[C@H](N)C(=O)O` (mixture of isomers), in test [3], the Activity stood at 115%.

Take `Cc1nn(-c2ccccc2)c(=O)c2noc(C)c12`: the Activity in test [1] came out at 74%. In addition, the inhibition in test [2] is 26%. In the case of `C/C(=N\Nc1ccc([N+](=O)[O-])cc1[N+](=O)[O-])c1c(C(=O)O)noc1CCc1ccc2ccccc2c1`, the Activity in test [1] amounted to 45%. The same compound came in with a Ki in test [4] of 113 µM. In test [5], the IC50 was determined as 225 µM. Further, in test [6], the result was inactive. Turning to `C/C(=N\NC(N)=O)c1c(C(=O)O)noc1C`, in test [3], the Activity was 91%.

On to `Cc1onc(C(=O)O)c1CC(N)C(=O)O` (racemic), for which the Activity in test [3] was determined as 101%. Regarding `CCc1onc(C(=O)O)c1C[C@H](N)C(=O)O`, the Activity in test [3] was determined as 92%. The same measure, in the same setting: with `N[C@@H](Cc1c(C(=O)O)noc1COCc1ccccc1)C(=O)O` (racemic) the figure was 70%.

For `C/C(=N\Nc1ccc([N+](=O)[O-])cc1[N+](=O)[O-])c1c(C(=O)O)noc1C`, the Activity is 73% in test [3] and 45% in test [1]. For the same compound, the inhibition constant (Ki) in test [4] turned out to be 147 µM. Besides, the IC50 in test [5] came to 290 µM. The outcome in test [6] was inactive. Regarding `C/C(=N\NS(=O)(=O)c1ccccc1)c1c(C(=O)O)noc1C`, in test [3], the Activity was determined as 101%.

As for `N[C@@H](Cc1c(C(=O)O)noc1CCc1cccc2ccccc12)C(=O)O`, the Activity in test [3] stood at 47%. This compound displayed a Ki in test [4] of 117 µM. For the same compound, the outcome in test [6] was inactive. With `N[C@@H](Cc1c(C(=O)O)noc1CCc1ccccc1)C(=O)O`, in test [3], the Activity was 70%. For the compound `Cc1nn(-c2cc(Cl)cc(Cl)c2)c(=O)c2noc(C)c12`, in test [1], the Activity turned out to be 89%.

Regarding `COCc1onc(C(=O)O)c1C[C@H](N)C(=O)O`, in test [3], the Activity amounted to 98%.

Consider `CCOC(=O)c1noc(C)c1/C(C)=N/NS(=O)(=O)c1ccccc1`, for which the Activity in test [3] turned out to be 96%. In the case of `N[C@@H](Cc1c(C(=O)O)noc1CCc1ccc2ccccc2c1)C(=O)O`, the Activity in test [3] was determined as 37%. The compound also gave a Ki in test [4] of 52 µM. Further, in test [6], the result was inactive. For the same compound, the inhibition entry in test [7] is “Active”. In the case of `Cc1ccc(-n2nc(C)c3c(C)onc3c2=O)cc1`, the Activity in test [1] was 94%. Turning to `C/C(=N\NC(=O)Nc1ccccc1)c1c(C(=O)O)noc1C`, the Activity in test [3] turned out to be 76%. Still for that read-out and setting: to `CCOC(=O)c1noc(C)c1/C(C)=N/NC(N)=O` belongs 103%. With `Cc1onc(O)c1C[C@H](N)C(=O)O`, the Activity in test [8] was 95%.

On to `C/C(=N\Nc1ccc([N+](=O)[O-])cc1[N+](=O)[O-])c1c(C(=O)O)noc1COCc1ccc2ccccc2c1`, for which the Activity in test [1] is 95%. In the case of `C/C(=N\Nc1ccccc1)c1c(C(=O)O)noc1C`, in test [1], the Activity turned out to be 56%. Moreover, the inhibition in test [2] was determined as 44%. Take `C/C(=N\Nc1cc(C(F)(F)F)cc(C(F)(F)F)c1)c1c(C(=O)O)noc1C`: in test [1], the Activity came to 14%. The inhibition in test [2] turned out to be 86%. Besides, in test [4], affinity was put at a Ki of 64 µM. Moreover, the IC50 in test [5] amounted to 129 µM. Moreover, the result in test [6] was inactive. The matching figures for `C/C(=N\Nc1ccc([N+](=O)[O-])cc1)c1c(C(=O)O)noc1C`: 22%, 78%, 60 µM, 127 µM and “inactive”. With `COc1ccc(-n2nc(C)c3c(C)onc3c2=O)cc1`, the Activity in test [1] turned out to be 92%. Take `Cc1onc(C(=O)O)c1C[C@H](N)C(=O)O`: in test [3], the Activity amounted to 98%. With `Cc1nn(-c2cccc([N+](=O)[O-])c2)c(=O)c2noc(C)c12`, the Activity in test [1] was determined as 96%. On the same count and under the same terms, with `Cc1nn(-c2ccc(F)cc2)c(=O)c2noc(C)c12` the figure was 86%; with `C/C(=N\Nc1ccccc1[N+](=O)[O-])c1c(C(=O)O)noc1C`, 97%. On to `Cc1nn(-c2ccc([N+](=O)[O-])cc2)c(=O)c2noc(C)c12`, for which, in test [1], the Activity came to 85%. This compound showed an inhibition in test [2] of 15%. As for `Cc1onc(C(=O)O)c1CC(N)P(=O)(O)O` (racemic), the Activity in test [3] stood at 107%.
